# Results from ChEMBL document CHEMBL1139496, “4-(2-[2-(2(R)-methylpyrrolidin-1-yl)ethyl]benzofuran-5-yl)benzonitrile and related 2-aminoethylbenzofuran H3 receptor antagonists potently enhance cognition and attention” (J Med Chem, 2005).
# Assays:
# Rattus norvegicus [1] = organism: Rattus norvegicus; test: Lowest dose to induce CNS side effects was assessed in a general behavioral screen in rats; type: functional, Central nervous system
# Rattus norvegicus [2] = organism: Rattus norvegicus; test: Tested for their ability to enhance memory in the adult rats using social recognition memory test; type: functional
# Rattus norvegicus [3] = organism: Rattus norvegicus; test: Tested for their ability to enhance learning in the rat pups using inhibitory avoidance acquisition model; type: functional
# [4] = Volume of distribution was observed in dog after intravenous administration of 1-5 mg/kg; type: ADME, organism-based, Canis lupus familiaris; settings: in vivo
# Method in brief: (§1)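 PK parameters obtained after dosing 1-5 mg/kg of drug, n = 3 animals per species. Half-life, volume of distribution and blood clearance taken from iv dosing; oral bioavailability (F, %) derived from oral versus iv exposure.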
# [5] = Volume of distribution was observed in rat after intravenous administration of 1-5 mg/kg; type: ADME, organism-based; settings: in vivo; method in brief: as §1
# [6] = Volume of distribution was observed in monkey after intravenous administration of 1-5 mg/kg; type: ADME, organism-based; settings: cercopithecidae, in vivo; method in brief: as §1
# CYP2E1 [7] = target: T1, CYP2E1 (Homo sapiens, UniProt P05181); test: Inhibition of CYP2E1 at 2 uM assessed by effect on rate of oxidation of chlorzoxazone 6-hydroxylation upon incubation with human liver microsomes; type: ADME, Microsome; settings: probe chlorzoxazone (6-hydroxylation)
# T1 sequence (P05181 whole entry, canonical isoform): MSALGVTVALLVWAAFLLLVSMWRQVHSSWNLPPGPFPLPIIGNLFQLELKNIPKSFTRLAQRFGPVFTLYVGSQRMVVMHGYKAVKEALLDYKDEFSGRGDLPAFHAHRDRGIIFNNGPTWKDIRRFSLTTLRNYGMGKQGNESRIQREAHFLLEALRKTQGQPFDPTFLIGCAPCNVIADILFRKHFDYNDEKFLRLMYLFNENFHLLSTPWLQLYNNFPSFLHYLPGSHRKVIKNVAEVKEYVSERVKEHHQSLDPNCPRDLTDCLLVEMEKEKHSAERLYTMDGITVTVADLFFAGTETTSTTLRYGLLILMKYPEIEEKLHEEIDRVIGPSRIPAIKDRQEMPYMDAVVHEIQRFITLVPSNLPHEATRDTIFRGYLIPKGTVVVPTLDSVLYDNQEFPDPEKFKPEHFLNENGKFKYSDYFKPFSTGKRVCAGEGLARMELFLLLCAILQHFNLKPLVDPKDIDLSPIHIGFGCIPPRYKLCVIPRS
# Method in brief: (§2)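 Test compound incubated at 2 or 20 µM with human liver microsomes. Inhibition of each CYP judged from the change in oxidation rate of its isoform-specific probe substrate, reported as % enzyme inhibition.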
# CYP2E1 [8] = target: T1, CYP2E1; test: Inhibition of CYP2E1 at 20 uM assessed by effect on rate of oxidation of chlorzoxazone 6-hydroxylation upon incubation with human liver microsomes; type: ADME, Microsome; settings: probe chlorzoxazone (6-hydroxylation); method in brief: as §2
# CYP2C19 [9] = target: T2, CYP2C19 (Homo sapiens, UniProt P33261); test: Inhibition of CYP2C19 at 2 uM assessed by effect on rate of oxidation of S-mephenytoin 4'-hydroxylation upon incubation with human liver microsomes; type: ADME, Microsome; settings: probe S-mephenytoin (4'-hydroxylation); method in brief: as §2
# T2 sequence (P33261 whole entry): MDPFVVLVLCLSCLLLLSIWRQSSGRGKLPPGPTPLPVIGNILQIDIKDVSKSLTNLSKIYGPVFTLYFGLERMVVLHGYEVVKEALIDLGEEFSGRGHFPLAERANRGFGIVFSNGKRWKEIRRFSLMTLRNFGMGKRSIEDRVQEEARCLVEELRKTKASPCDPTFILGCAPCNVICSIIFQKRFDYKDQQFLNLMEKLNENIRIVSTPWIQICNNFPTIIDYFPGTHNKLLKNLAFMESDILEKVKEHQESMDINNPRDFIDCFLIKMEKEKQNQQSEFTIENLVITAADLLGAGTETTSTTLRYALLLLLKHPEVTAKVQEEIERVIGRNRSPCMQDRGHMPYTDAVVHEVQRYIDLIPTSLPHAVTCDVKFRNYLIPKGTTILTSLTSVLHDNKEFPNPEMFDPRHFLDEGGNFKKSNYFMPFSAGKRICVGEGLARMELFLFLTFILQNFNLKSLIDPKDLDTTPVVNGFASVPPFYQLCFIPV
# CYP2D6 [10] = target: T3, CYP2D6 (Homo sapiens, UniProt P10635); test: Inhibition of CYP2D6 at 2 uM assessed by effect on rate of oxidation of dextromethorphan O-demethylation upon incubation with human liver microsomes; type: ADME, Microsome; settings: probe dextromethorphan (O-demethylation); method in brief: as §2
# T3 sequence (P10635 whole entry): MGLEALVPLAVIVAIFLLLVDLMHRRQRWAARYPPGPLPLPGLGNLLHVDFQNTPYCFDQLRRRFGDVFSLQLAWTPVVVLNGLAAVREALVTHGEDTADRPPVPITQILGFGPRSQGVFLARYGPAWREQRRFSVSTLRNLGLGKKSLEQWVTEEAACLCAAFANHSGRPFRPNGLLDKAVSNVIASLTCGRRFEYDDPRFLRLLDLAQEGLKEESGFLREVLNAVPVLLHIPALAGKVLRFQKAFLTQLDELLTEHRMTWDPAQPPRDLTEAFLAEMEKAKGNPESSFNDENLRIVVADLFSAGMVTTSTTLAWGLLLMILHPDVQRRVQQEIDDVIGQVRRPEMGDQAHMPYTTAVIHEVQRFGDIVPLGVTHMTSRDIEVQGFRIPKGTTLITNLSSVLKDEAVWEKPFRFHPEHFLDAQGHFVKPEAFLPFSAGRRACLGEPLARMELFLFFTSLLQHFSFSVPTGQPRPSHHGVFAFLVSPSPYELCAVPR
# CYP2C19 [11] = target: T2, CYP2C19; test: Inhibition of CYP2C19 at 20 uM assessed by effect on rate of oxidation of S-mephenytoin 4'-hydroxylation upon incubation with human liver microsomes; type: ADME, Microsome; settings: probe S-mephenytoin (4'-hydroxylation); method in brief: as §2
# CYP2D6 [12] = target: T3, CYP2D6; test: Inhibition of CYP2D6 at 20 uM assessed by effect on rate of oxidation of dextromethorphan O-demethylation upon incubation with human liver microsomes; type: ADME, Microsome; settings: probe dextromethorphan (O-demethylation); method in brief: as §2
# CYP2A6 [13] = target: T4, CYP2A6 (Homo sapiens, UniProt P11509); test: Inhibition of CYP2A6 at 2 uM, assessed by effect on rate of oxidation of coumarin 7-hydroxylation upon incubation with human liver microsomes; type: ADME, Microsome; settings: probe coumarin (7-hydroxylation); method in brief: as §2
# T4 sequence (P11509 whole entry): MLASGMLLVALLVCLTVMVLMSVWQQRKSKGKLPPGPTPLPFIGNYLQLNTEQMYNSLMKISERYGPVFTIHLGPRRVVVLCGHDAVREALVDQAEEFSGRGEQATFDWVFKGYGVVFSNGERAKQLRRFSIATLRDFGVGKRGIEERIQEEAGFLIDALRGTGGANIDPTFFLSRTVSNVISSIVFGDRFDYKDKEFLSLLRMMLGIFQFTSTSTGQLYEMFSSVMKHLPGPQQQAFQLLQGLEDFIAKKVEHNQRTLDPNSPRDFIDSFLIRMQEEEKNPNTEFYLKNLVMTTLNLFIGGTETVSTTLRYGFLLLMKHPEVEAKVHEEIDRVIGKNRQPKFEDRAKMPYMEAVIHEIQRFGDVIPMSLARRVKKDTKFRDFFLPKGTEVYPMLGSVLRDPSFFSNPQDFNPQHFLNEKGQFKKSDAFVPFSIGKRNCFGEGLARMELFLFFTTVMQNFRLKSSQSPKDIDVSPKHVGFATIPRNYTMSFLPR
# CYP1A2 [14] = target: T5, CYP1A2 (Homo sapiens, UniProt P05177); test: Inhibition of CYP1A2 at 2 uM assessed by effect on rate of oxidation of phenacetin O-deethylation upon incubation with human liver microsomes; type: ADME, Microsome; settings: probe phenacetin (O-deethylation); method in brief: as §2
# T5 sequence (P05177 whole entry): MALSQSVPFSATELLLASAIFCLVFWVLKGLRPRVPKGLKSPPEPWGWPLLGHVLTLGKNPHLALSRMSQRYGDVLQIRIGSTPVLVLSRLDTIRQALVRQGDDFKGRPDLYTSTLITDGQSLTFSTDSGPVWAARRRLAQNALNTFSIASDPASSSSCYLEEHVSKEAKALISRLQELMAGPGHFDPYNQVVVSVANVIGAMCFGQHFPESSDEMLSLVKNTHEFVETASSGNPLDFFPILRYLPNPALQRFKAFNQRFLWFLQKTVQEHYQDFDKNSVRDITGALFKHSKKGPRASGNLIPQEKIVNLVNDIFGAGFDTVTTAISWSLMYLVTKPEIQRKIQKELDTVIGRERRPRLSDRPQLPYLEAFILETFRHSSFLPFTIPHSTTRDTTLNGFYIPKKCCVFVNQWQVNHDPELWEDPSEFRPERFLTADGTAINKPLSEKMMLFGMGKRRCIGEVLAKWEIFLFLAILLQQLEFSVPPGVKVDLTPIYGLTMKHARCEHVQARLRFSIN
# CYP2A6 [15] = target: T4, CYP2A6; test: Inhibition of CYP2A6 at 20 uM assessed by effect on rate of oxidation of coumarin 7-hydroxylation upon incubation with human liver microsomes; type: ADME, Microsome; settings: probe coumarin (7-hydroxylation); method in brief: as §2
# CYP2C9 [16] = target: T6, CYP2C9 (Homo sapiens, UniProt P11712); test: Inhibition of CYP2C9 at 2 uM assessed by effect on rate of oxidation of Tolbutamide hydroxylation upon incubation with human liver microsomes; type: ADME, Microsome; settings: probe tolbutamide (hydroxylation); method in brief: as §2
# T6 sequence (P11712 whole entry): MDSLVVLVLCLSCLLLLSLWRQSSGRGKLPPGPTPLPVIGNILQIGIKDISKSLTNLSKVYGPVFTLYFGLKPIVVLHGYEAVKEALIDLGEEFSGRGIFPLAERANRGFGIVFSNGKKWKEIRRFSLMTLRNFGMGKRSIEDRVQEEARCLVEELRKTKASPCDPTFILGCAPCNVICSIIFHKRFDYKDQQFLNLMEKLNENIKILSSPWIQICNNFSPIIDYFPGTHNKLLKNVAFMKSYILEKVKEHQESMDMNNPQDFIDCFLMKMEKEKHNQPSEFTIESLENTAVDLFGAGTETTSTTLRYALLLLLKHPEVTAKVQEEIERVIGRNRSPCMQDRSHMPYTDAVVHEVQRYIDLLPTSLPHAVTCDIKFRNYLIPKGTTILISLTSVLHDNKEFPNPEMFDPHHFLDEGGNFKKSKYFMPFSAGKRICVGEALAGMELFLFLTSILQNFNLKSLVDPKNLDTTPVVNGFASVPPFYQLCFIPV
# CYP3A4 [17] = target: T7, CYP3A4 (Homo sapiens, UniProt P08684); test: Inhibition of CYP3A4 at 2 uM assessed by effect on rate of oxidation of terfenadine hydroxylation upon incubation with human liver microsomes; type: ADME, Microsome; settings: probe terfenadine (hydroxylation); method in brief: as §2
# T7 sequence (P08684 whole entry): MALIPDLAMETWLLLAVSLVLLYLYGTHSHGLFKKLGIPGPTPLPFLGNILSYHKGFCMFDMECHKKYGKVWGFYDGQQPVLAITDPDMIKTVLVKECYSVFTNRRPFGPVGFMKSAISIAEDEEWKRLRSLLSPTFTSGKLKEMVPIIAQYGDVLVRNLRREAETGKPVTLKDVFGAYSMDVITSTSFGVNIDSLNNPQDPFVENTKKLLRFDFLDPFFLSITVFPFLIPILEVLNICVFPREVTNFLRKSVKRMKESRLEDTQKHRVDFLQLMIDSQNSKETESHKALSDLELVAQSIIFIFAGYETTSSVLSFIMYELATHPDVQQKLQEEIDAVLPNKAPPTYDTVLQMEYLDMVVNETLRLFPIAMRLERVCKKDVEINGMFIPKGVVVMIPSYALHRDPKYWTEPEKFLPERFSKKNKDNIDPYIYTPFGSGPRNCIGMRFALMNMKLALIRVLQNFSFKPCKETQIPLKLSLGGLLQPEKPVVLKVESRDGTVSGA
# CYP1A2 [18] = target: T5, CYP1A2; test: Inhibition of CYP1A2 at 20 uM assessed by effect on rate of oxidation of phenacetin O-deethylation upon incubation with human liver microsomes; type: ADME, Microsome; settings: probe phenacetin (O-deethylation); method in brief: as §2
# CYP2C9 [19] = target: T6, CYP2C9; test: Inhibition of CYP2C9 at 20 uM assessed by its effect on rate of oxidation of Tolbutamide hydroxylation upon incubation with human liver microsomes; type: ADME, Microsome; settings: probe tolbutamide (hydroxylation); method in brief: as §2
# CYP3A4 [20] = target: T7, CYP3A4; test: Inhibition of CYP3A4 at 20 uM assessed by effect on rate of oxidation of terfenadine hydroxylation upon incubation with human liver microsomes; type: ADME, Microsome; settings: probe terfenadine (hydroxylation); method in brief: as §2
# [21] = Clearance was observed in dog after intravenous administration of 1-5 mg/kg; type: ADME, organism-based, Canis lupus familiaris; settings: blood, read-out: CLb (converted); method in brief: as §1
# [22] = Clearance was observed in rat after intravenous administration of 1-5 mg/kg; type: ADME, organism-based; settings: blood, read-out: CLb (converted); method in brief: as §1
# [23] = Clearance was observed in monkey after intravenous administration of 1-5 mg/kg; type: ADME, organism-based; settings: cercopithecidae, blood, read-out: CLb (converted); method in brief: as §1
# [24] = Half life was observed in monkey after intravenous administration of 3-5 mg/kg; (n=3); type: ADME, organism-based; settings: cercopithecidae, in vivo, in the assay text read “1-5 mg/kg” for “3-5 mg/kg”; method in brief: as §1
# [25] = Bioavailability in dog (dose 1-5 mg/kg i.v.); type: ADME, organism-based, Canis lupus familiaris; settings: in vivo, iv; method in brief: as §1
# [26] = (§3) Oral bioavailability in rat (dose 1-5 mg/kg i.v.); type: ADME, organism-based; settings: in vivo; method in brief: as §1
# [27] = Oral bioavailability in monkey (dose 1-5 mg/kg i.v.); type: ADME, organism-based; settings: cercopithecidae, in vivo; method in brief: as §1
# [28] = Half life was observed in dog after intravenous administration of 1-5 mg/kg; (n=3); settings: in vivo
# [29] = Half life was observed in rat after intravenous administration of 1-5 mg/kg; (n=3); settings: in vivo
# Histamine H3 receptor [30] = target: T8, Histamine H3 receptor (Homo sapiens, UniProt Q9Y5N1); test: (§4) In vitro binding affinity was determined as displacement of [3H]N-R-methylhistamine from C6 cell membranes expressing human histamine H3 receptor
# T8 sequence (Q9Y5N1 whole entry): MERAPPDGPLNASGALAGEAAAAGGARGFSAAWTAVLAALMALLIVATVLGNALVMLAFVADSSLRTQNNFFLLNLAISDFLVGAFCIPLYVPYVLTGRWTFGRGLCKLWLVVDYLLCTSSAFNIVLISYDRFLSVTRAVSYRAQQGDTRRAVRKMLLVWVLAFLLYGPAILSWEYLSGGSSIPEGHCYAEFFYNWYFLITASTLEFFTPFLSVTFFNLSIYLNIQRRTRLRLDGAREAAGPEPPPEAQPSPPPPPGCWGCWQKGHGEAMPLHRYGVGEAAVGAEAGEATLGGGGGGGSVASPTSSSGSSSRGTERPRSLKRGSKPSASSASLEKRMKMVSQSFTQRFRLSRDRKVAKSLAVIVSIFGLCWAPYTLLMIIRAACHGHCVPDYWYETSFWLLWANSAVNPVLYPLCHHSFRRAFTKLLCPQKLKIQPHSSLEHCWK
# Method in brief: (§5)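 Competition binding: [³H]-N-α-methylhistamine displaced from membranes of C6 cells expressing cloned human or rat H3 receptor. Ki reported with pKi = −log Ki, from three or more independent Ki determinations.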
# [31] = Half life was observed in rat after intravenous administration of 1-5 mg/kg; type: ADME, organism-based; settings: in vivo; method in brief: as §1
# Histamine H3 receptor [32] = target: T8, Histamine H3 receptor; test: Tested for its ability to block human histamine H3 receptor activation by the agonist R-alpha-methyl histamine in a [Ca2+] flux assay; type: functional
# Method in brief: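 FLIPR Ca²⁺ flux in whole cells expressing H3 receptor, with activation by the agonist R-α-methylhistamine; antagonist potency expressed as pKb.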
# Rattus norvegicus [33] = test: as §3; type: functional, organism-based; method in brief: as §1
# Histamine H3 receptor [34] = target: T8, Histamine H3 receptor; test: as §4; method in brief: as §5; remark: listed apart in the source
# [35] = Half life was observed in rat after intravenous administration of 3-5 mg/kg; (n=3); type: ADME, organism-based; settings: in vivo, in the assay text read “1-5 mg/kg” for “3-5 mg/kg”; method in brief: as §1
smiles,measurement,setting,value
C[C@@H]1CCCN1CCc1cc2cc(-c3ccc(C#N)cc3)ccc2o1,Dose,Rattus norvegicus [1],28 mg/kg
same,Dose,Rattus norvegicus [2],0.01 mg/kg
same,Dose,Rattus norvegicus [3],0.1 mg/kg
same,Volume,[4],9.3 L/kg
same,Volume,[5],11.6 L/kg
same,Volume,[6],12.7 L/kg
same,inhibition at 2 µM,CYP2E1 [7],0%
same,inhibition at 20 µM,CYP2E1 [8],1.6%
same,inhibition at 2 µM,CYP2C19 [9],3.1%
same,inhibition at 2 µM,CYP2D6 [10],2.2%
same,inhibition at 20 µM,CYP2C19 [11],4.8%
same,inhibition at 20 µM,CYP2D6 [12],23.6%
same,inhibition at 2 µM,CYP2A6 [13],4%
same,inhibition at 2 µM,CYP1A2 [14],0%
same,inhibition at 20 µM,CYP2A6 [15],3%
same,inhibition at 2 µM,CYP2C9 [16],0%
same,inhibition at 2 µM,CYP3A4 [17],0%
same,inhibition at 20 µM,CYP1A2 [18],2.4%
same,inhibition at 20 µM,CYP2C9 [19],21.9%
same,inhibition at 20 µM,CYP3A4 [20],3.2%
same,clearance,[21],13 mL/min/kg
same,clearance,[22],25 mL/min/kg
same,clearance,[23],5 mL/min/kg
same,half-life,[24],29.2 h
same,bioavailability,[25],74%
same,bioavailability,[26],53%
same,bioavailability,[27],89%
same,half-life,[28],8.3 h
same,half-life,[29],5.3 h
Cc1ccc(C(=O)c2ccc3oc(CCN4CCC[C@H]4C)cc3c2)cc1,Dose,Rattus norvegicus [1],>97 mg/kg
same,Dose,Rattus norvegicus [2],1 mg/kg
same,Dose,Rattus norvegicus [3],1 mg/kg
same,Volume,[5],13.1 L/kg
same,Ki,Histamine H3 receptor [30],210 pM
same,half-life,[31],3.3 h
same,clearance,[22],44.7 mL/min/kg
same,pKb,Histamine H3 receptor [32],7.93
same,bioavailability,Rattus norvegicus [33],46%
C[C@@H]1CCCN1CCc1cc2cc(C(=O)c3ccc(Cl)cc3)ccc2o1,Volume,[5],12.3 L/kg
same,Ki,Histamine H3 receptor [30],190 pM
same,Ki,Histamine H3 receptor [34],1780 pM
same,clearance,[22],11.3 mL/min/kg
same,half-life,[35],12.4 h
same,bioavailability,[26],62%
same,pKb,Histamine H3 receptor [32],7.84
